Jurkat NFkB inh – inhibitors of the PMA/ionomycin-induced NF-kB reporter in Jurkat cells; inhibition, % at 4 µM; hit rate 0.53% among 330,000; PMA/ionomycin-induced NF-kB luciferase reporter, luminescence; in the data active means inhibition above about 50%
FGF22 binding – binders of recombinant human FGF22 by thermal shift | activity (Tm shift, normalised), % at 9.99 µM | hit rate 1.5% among 340,000 | Q9HCT0 | SYPRO orange fluorescence; percent of sucrose octasulfate shift, DMSO zero;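 active means mean Tm shift, scaled 0 neutral to 100 positive control, at about 1.3% or above, every replicate too, limit read from the data; inconclusive means no clear call, values can overlap the other calls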
Target sequence (Q9HCT0 whole entry, looked up): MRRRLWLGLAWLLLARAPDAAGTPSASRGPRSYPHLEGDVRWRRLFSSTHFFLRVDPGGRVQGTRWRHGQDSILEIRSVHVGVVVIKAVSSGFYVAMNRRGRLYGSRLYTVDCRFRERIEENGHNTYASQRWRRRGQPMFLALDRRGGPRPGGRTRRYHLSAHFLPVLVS
NR2E3 ag-1 – agonists of human nuclear receptor NR2E3; GST-NR2E3/biotin-RetCOR TR-FRET, 1536-well; Q9Y5X4; AID 2300; hit rate 0.12% among 320,000; inhibition of corepressor binding, % at 4.78 µM;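 active means percent inhibition above the cutoff of mean plus 3 SD of all tested compounds, set per screening campaign, cut at about 20% in these data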
Target sequence (Q9Y5X4 whole entry, looked up): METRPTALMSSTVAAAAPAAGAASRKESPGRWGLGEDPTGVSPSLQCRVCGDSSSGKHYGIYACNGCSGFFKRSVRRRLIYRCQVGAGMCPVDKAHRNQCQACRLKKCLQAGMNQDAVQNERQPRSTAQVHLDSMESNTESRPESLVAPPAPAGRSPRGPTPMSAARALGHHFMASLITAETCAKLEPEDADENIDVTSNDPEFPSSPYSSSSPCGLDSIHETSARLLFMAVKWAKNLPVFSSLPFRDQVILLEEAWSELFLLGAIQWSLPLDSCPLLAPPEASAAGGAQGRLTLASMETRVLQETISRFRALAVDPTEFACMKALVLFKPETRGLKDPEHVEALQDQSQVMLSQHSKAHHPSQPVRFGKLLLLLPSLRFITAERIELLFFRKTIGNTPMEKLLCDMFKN
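System: GST-NR2E3 and biotin-RetCOR proteins; probe or stimulus: 7 nM biotin-RetCOR; doses: compound at 4.8 µM, single dose; schedule: Compound–protein incubation for 5 h at 4 °C; detection: time-resolved FRET; read-out: percent inhibition; controls: biotin wells as high control, 0.6% DMSO wells as low control; format: 1536-well plates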
NR2E3 ag-2 – agonists of human NR2E3 nuclear receptor; Q9Y5X4; CHO-S Gal4-NCOR/VP16-NR2E3 two-hybrid, luciferase; inhibition of corepressor binding, % at 3.98 µM; hit rate 0.35% among 360,000; AID 602229;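 active means inhibition above the mean of all tested compounds plus 3 SD, cut at about 70% in these data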;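 further: higher means lower luciferase signal from less NR2E3 corepressor binding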
miR122 inh – inhibitors of miR-122 in Huh7 cells; Huh7 miR-122 Renilla luciferase sensor, 48 h; neutral wells = 0, positive control = 100; activation (reporter increase), % at 12.5 µM; hit rate 0.3% among 340,000;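 active means mean replicate activation score at least 90 and every replicate individually at or above 90; inconclusive means only one of the two criteria met; inactive means neither criterion met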;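 further: higher luciferase means less miR-122 activity so hits act as miR-122 inhibitors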
697 NFkB inh – lowers PMA/ionomycin-induced NF-kB signal in 697 B cells. inhibition, % at 4 µM. hit rate 0.33% among 330,000. 697 B-cell NF-kB luciferase reporter, 16 h; in the data active means inhibition above about 35%
Jurkat NFkB conf – inhibitors of the PMA/ionomycin-induced NF-kB reporter in Jurkat cells, retest; shares compounds with Jurkat NFkB inh; Jurkat NF-kB luciferase, 16 h; inhibition, % at 4 µM; hit rate 27% among 2,700;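 active means inhibition reaching about 45% at 4 µM in either replicate, limit read from the data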
Of the large screens only hits and unclear results are named; the others gave an inactive call (follow-up assays come after a bar, where shown). A selection: hits, their analogues and other compounds. The true share with any hit is near 2.2%.

c1ccc(OCc2nnc(-c3ccccc3)o2)cc1	none (no result: miR122 inh)
CNC[C@H]1OCCCC[C@H](C)Oc2ccc(NC(=O)NC(C)C)cc2C(=O)N([C@@H](C)CO)C[C@H]1C	none (no result: Jurkat NFkB inh, NR2E3 ag-1, NR2E3 ag-2, 697 NFkB inh)
CCOc1ccccc1C(=O)N1CCN(c2cccc(Cl)c2)CC1	Jurkat NFkB inh 81, miR122 inh 139 (no result: FGF22 binding) | Jurkat NFkB conf inactive
Cc1noc(C)c1NC(=O)Nc1ccc2c(c1)C(=O)N([C@@H](C)CO)C[C@H](C)[C@@H](CN(C)C(=O)Nc1ccc(C(F)(F)F)cc1)OCCCC[C@H](C)O2	none (no result: Jurkat NFkB inh, NR2E3 ag-1, NR2E3 ag-2, 697 NFkB inh)
O=C(c1cc(COc2c(F)cccc2F)on1)N1CCC(c2ccccc2F)C1 (stereo not given)	none
O=C(C[C@@H]1C[C@H]2c3cc(NC(=O)c4cccnc4)ccc3O[C@H]2[C@@H](CO)O1)NCc1cccnc1	none (no result: Jurkat NFkB inh, NR2E3 ag-1, NR2E3 ag-2, 697 NFkB inh)
Cc1ccc(O)c(N=Nc2nccs2)c1	Jurkat NFkB inh 59 | Jurkat NFkB conf 79
O=C(c1ccccc1)c1cnc(-c2ccc(Cl)cc2)s1	none (no result: FGF22 binding) | Jurkat NFkB conf inactive
Cc1ccc(C2=NN(S(C)(=O)=O)C(c3cccs3)C2)cc1 (stereo not given)	none (no result: FGF22 binding)
CCOc1cc(CN2CCN(CCc3ccccc3)C(CCO)C2)ccc1OC (stereo not given)	none (no result: miR122 inh)
COc1ccc2cc(C#N)c(SCC(=O)Nc3nonc3C)nc2c1	none
CC(=O)O[C@H]1C(=O)[C@]2(C)[C@H]([C@H](OC(=O)c3ccccc3)[C@]3(O)C[C@H](OC(=O)[C@H](O)[C@@H](NC(=O)c4ccccc4)c4ccccc4)C(C)=C1C3(C)C)[C@]1(OC(C)=O)CO[C@@H]1C[C@@H]2O	Jurkat NFkB inh 70.9 | Jurkat NFkB conf 64.8
COc1ccc(C(=O)/C(=C\c2ccco2)N2C=CC=CC2=C(C#N)C#N)cc1	Jurkat NFkB inh 65 (no result: FGF22 binding) | Jurkat NFkB conf 49
CN(CC(=O)Nc1cccc(F)c1)C(=O)CN1C(=O)C2CC=CCC2C1=O (stereo not given)	none (no result: miR122 inh)
COC(=O)c1ccccc1NC(=O)Cn1c(-c2nonc2N)nc2ccccc21	Jurkat NFkB inh 83.0, miR122 inh inconclusive | Jurkat NFkB conf 50.6
C=CCN1C(=O)C2(NNc3ccccc3O2)c2ccccc21 (stereo not given)	none (no result: FGF22 binding)
CC(=Nc1ccc(Br)cc1)c1sc2ccccc2c1O	none | Jurkat NFkB conf inactive
O=C(Nc1nc2ccc(C(=O)N3CCCCC3)cc2s1)C1CCCCC1	Jurkat NFkB inh 60.2 (no result: miR122 inh) | Jurkat NFkB conf inactive
CCCCCCCCCCn1ccc(=N)cc1	Jurkat NFkB inh 75 | Jurkat NFkB conf 75
Cc1ccc2nc(NC(=O)/C=C/c3ccc4c(c3)OCO4)sc2c1	none (no result: FGF22 binding)
O=C(Nc1nc(-c2ccccn2)cs1)c1ccc(Cl)s1	Jurkat NFkB inh 65 | Jurkat NFkB conf inactive
COc1cccc(/C=C/C(=O)OCC(=O)NCC2CCCO2)c1 (stereo not given)	none (no result: FGF22 binding)
Cc1nnc(SCC(=O)Nc2cc(S(=O)(=O)N3CCCC3)ccc2Cl)n1C1CC1	none
CCC(=O)N1CCCCN2[C@H](C1)[C@H](c1ccc(C#Cc3cccnc3)cc1)[C@@H]2CO	none (no result: Jurkat NFkB inh, NR2E3 ag-1, NR2E3 ag-2, 697 NFkB inh)
Cc1ccc(O)c(NC(=O)c2cc(-c3ccccc3Cl)on2)c1	Jurkat NFkB inh 51 | Jurkat NFkB conf inactive
CCOc1ccc2ccccc2c1C(=O)N1CCN(c2ccccc2)CC1	Jurkat NFkB inh 68 | Jurkat NFkB conf inactive
CC(=O)N1[C@@H]2c3ccc(-c4ccccc4F)c(=O)n3C[C@@H]2[C@@H](CO)[C@@H]1C(=O)N(C)C	none (no result: Jurkat NFkB inh, NR2E3 ag-1, NR2E3 ag-2, miR122 inh, 697 NFkB inh)
CC(=O)O[C@H]1C(=O)[C@@]2(C)C([C@H](OC(=O)c3ccccc3)[C@]3(O)C[C@H](OC(=O)[C@H](O)[C@@H](NC(=O)c4ccccc4)c4ccccc4)C(C)=C1C3(C)C)[C@]1(OC(C)=O)CO[C@@H]1C[C@H]2O (stereo not given in full)	Jurkat NFkB inh 67.1 | Jurkat NFkB conf 69.8
